Screening results: PubChem, Johns Hopkins Ion Channel Center
TRPC4 act – opens the mouse TRPC4 cation channel. Q9QUQ5. HEK293 TRPC4beta/mu-opioid, Fluo4 calcium fluorescence; active compounds read high. B-score at 10 µM. hit rate 0.49% among 310,000. AID 2237;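 active = B-score above 5 SD of library B-scores, and initial fluorescence ratio not above library mean plus 5 SD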;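 also: positive B-score marks a calcium rise read as TRPC4 activation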
Target sequence (Q9QUQ5 whole entry, looked up): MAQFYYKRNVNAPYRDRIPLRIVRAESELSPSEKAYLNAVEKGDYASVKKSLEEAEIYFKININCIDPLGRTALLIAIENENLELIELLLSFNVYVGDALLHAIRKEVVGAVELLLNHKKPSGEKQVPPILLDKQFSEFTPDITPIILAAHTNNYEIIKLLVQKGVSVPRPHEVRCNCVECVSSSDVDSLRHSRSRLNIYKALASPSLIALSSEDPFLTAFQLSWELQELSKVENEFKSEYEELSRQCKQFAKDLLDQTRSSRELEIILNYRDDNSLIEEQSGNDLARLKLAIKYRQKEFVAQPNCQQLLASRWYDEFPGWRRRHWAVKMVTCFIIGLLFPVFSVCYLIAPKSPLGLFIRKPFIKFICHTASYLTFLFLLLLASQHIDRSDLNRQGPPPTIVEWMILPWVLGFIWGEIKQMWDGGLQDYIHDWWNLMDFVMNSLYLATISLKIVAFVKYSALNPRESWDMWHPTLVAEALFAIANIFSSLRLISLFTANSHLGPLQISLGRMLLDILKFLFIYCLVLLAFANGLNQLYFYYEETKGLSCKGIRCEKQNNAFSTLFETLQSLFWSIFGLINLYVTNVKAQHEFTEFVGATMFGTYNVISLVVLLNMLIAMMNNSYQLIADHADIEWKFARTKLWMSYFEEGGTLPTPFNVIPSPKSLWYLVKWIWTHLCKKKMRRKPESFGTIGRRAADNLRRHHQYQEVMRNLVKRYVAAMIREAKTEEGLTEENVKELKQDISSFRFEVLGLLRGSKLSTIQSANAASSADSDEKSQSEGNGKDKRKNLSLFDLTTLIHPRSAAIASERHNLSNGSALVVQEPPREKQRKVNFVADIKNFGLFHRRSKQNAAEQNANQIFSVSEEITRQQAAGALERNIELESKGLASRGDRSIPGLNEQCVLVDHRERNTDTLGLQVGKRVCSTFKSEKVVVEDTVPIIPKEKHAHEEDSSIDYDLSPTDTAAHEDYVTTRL
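System: HEK293 cells stably co-expressing mouse TRPC4beta and mu-opioid receptor; Schedule: Fluo4 dye loading 45 min at room temperature, 110 s recording; Detection: Fluo4 fluorescence, kinetic; Evaluation: B-scored integrated calcium fluorescence ratio; Controls: buffer (low) and maximal DAMGO (high).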
TRPC6 inh – blocks the mouse TRPC6 cation channel; HEK293-TRPC6, membrane potential dye, ACh-evoked depolarization; active compounds read low; AID 2553; hit rate 1.1% among 310,000; Q61143; B-score at 10 µM;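 active = B-score under library mean minus 3 SD, initial fluorescence not abnormally high, positive integrated signal ratio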;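 also: B-score derived from integrated fluorescence ratio over the kinetic read; more negative B-score means stronger inhibition of depolarization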
TRPC4 block – inhibitors of mouse TRPC4 channel; Q9QUQ5; HEK293 TRPC4beta/mu-opioid, DAMGO-evoked Fluo4 calcium flux; active compounds read low; B-score at 10 µM; hit rate 0.39% among 300,000; AID 2247;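 active = B-score over 3 SD under the library average, no early fluorescence shift, positive overall ratio signal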
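Assay system: HEK293 cells with stable TRPC4beta plus mu-opioid receptor expression. Dosing: single dose. Measured by: Fluo4 Ca2+ flux fluorescence. Also added: DAMGO in two steps, submaximal then maximal. Read-out: B score from integrated Fluo4 fluorescence ratio.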
TRPC4 PAM – TRPC4 (mouse) allosteric potentiation | Q9QUQ5 | B-score at 10 µM | HEK293 TRPC4beta/mu-opioid, DAMGO EC20, Fluo-4 Ca2+ flux; active compounds read high | hit rate 0.42% among 310,000 | AID 2227;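 active = B-score of calcium response area above 5 SD of library B-scores, with initial fluorescence ratio within 5 SD of library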
TRPC6 act – activators of mouse TRPC6 channel | Q61143 | HEK293-TRPC6 membrane potential dye fluorescence; active compounds read high | B-score at 10 µM | hit rate 0.13% among 310,000;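 active = B-score of the integrated fluorescence ratio above library mean plus 3 SD, and starting fluorescence ratio within library mean plus 5 SD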;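 also: higher score means more depolarization so channel activation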
TRPC4 spec 2 – mouse TRPC4 off-target activity of TRPC6 inhibitors, second screen; shares compounds with TRPC6 inh; HEK293 TRPC4/MOR, membrane potential dye fluorescence; channel activated by saturating DAMGO dose; inhibition, % at 10 µM; hit rate 42% among 920;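 active = compounds whose fluorescence signal differed from control wells by over 3 SD, either direction, in both duplicate plates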
TRPC4 spec – mouse TRPC4 off-target activity of TRPC6 inhibitors; HEK293 TRPC4/mu-opioid, membrane potential fluorescence; shares compounds with TRPC6 inh; hit rate 61% among 920; activity change, negative = inhibition, % at 10 µM;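 active = rise or fall in signal beyond 3 SD of buffer-only wells in both replicate plates, either sign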;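 also: integrated kinetic ratio of fluorescence range over baseline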
HEK293 MPD ctr 2-1 – parental HEK293 nonspecific activity of TRPC6 inhibitors, second screen; AID 2779; hit rate 31% among 920; shares compounds with TRPC6 inh; parental HEK293 membrane potential dye fluorescence; maximal acetylcholine challenge after compound addition; signal change vs control, % at 10 µM;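 active = membrane potential signal moving either way by over 3 SD of the maximum-effect control, in both duplicate plates, meaning non-specific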
HEK293 MPD ctr-1 – checks TRPC6 inhibitor effects in parental HEK293 cells; shares compounds with TRPC6 inh; parental HEK293 membrane potential dye fluorescence; membrane potential signal change, % at 10 µM; hit rate 60% among 920;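 active = membrane potential signal shifting up or down by more than 3 SD of buffer-only wells, on both duplicate plates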
HEK293 MPD ctr-2 – counter-screen for TRPC6 modulators: effect in parental HEK293 cells | membrane potential signal change, % at 10 µM | membrane potential dye fluorescence | AID 488924 | shares compounds with TRPC6 inh | hit rate 51% among 2,400;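 active = membrane potential signal moves up or down beyond 5 SD from buffer-only wells, on both duplicate plates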
HEK293 MPD ctr 2-2 – second counter-screen for TRPC6 modulators: effect in parental HEK293 cells; shares compounds with TRPC6 inh; membrane potential dye fluorescence; after compound, maximal acetylcholine stimulation; inhibition, % at 10 µM; hit rate 14% among 2,400;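 active = membrane potential signal drops by more than 5 SD from the mean control signal, in both duplicate plates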
TRPC4/MOR mod – tests whether TRPC6 modulators also affect mouse TRPC4; AID 488927; HEK293 TRPC4/mu-opioid, membrane potential fluorescence; shares compounds with TRPC6 inh; percent change from control (negative = decrease, positive = increase), % at 10 µM; hit rate 69% among 2,400;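 active = membrane potential signal moved up or down beyond 5 SD of buffer control wells, in both duplicate plates, actives on both sides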
TRPC4 ctr inh 2 – mouse TRPC4 off-target activity of TRPC6 modulators, second screen; inhibition, % at 10 µM; HEK293 TRPC4/mu-opioid, membrane potential dye fluorescence; stimulated with maximal-effect DAMGO; shares compounds with TRPC6 inh; hit rate 55% among 2,400;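 active = drop in membrane potential signal beyond 5 SD of the control wells in both duplicate plates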;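 also: TRPC4 counter screen for TRPC6 hits run under conditions tuned for TRPC6 not TRPC4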
TRPC6 inh conf – mouse TRPC6 inhibitor confirmation | AID 488960 | hit rate 43% among 3,300 | shares compounds with TRPC6 inh | inhibition, % at 10 µM | HEK293-TRPC6, membrane potential dye, ACh-evoked depolarization;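 active = fluorescence ratio falls more than 5 SD below the full-stimulation control mean, in both duplicate runs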;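 also: integrated fluorescence ratio of peak minus minimum over baseline after agonist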
TRPC6 act conf – confirmation of mouse TRPC6 activators; activation, % at 10 µM; shares compounds with TRPC6 inh; hit rate 11% among 2,800; HEK293-TRPC6 membrane potential dye fluorescence, FDSS; AID 488961;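 active = ratio signal rise beyond 5 SD above unstimulated control wells' mean, seen in both duplicate runs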
Large screens that a line does not name were inactive (follow-up assays come after a bar, where shown); ! = a repeat was not active. Hits are enriched below; roughly 2.3% of the tested compounds scored in any of these assays.

CN1CCN(c2nc(N(C)C)oc(=O)c2C#N)CC1	none
O=C(COc1ccccc1)NCCc1cnc[nH]1	none
OC(c1ccccc1)(c1ccccc1)C1CN2CCC1CC2 (stereo not drawn)	TRPC6 inh -7.9 | TRPC4 spec 2 inactive | TRPC4 spec inactive | HEK293 MPD ctr 2-1 inactive | HEK293 MPD ctr-1 inactive | TRPC6 inh conf inactive | TRPC6 act conf inactive
CCn1ccnc1CN1CCCC(C(=O)c2ccc(SC)cc2)C1 (stereo not drawn)	TRPC6 inh -5 | HEK293 MPD ctr-2 inactive | HEK293 MPD ctr 2-2 inactive | TRPC4/MOR mod 15% | TRPC4 ctr inh 2 inactive | TRPC6 inh conf 54%
CSc1ncc(CN2CCCC(C(=O)c3ccccc3SC)C2)cn1 (stereo not drawn)	none
O=[N+]([O-])c1ccc(N2CCNCC2)cc1Sc1ccccn1	none
CN(C)CC#CCC(O)(c1ccccc1)C1CCCC1 (stereo not drawn)	none
O=[N+]([O-])c1ccccc1-c1cc(-c2ccccc2)cc(-c2ccccc2)[n+]1Cc1ccccc1Cl	TRPC6 inh -5.7 | HEK293 MPD ctr-2 inactive | HEK293 MPD ctr 2-2 inactive | TRPC4/MOR mod -8.5% | TRPC4 ctr inh 2 inactive | TRPC6 inh conf inactive | TRPC6 act conf inactive
CN(C)c1ccc(CN2CC=C(c3ccc(F)cc3)CC2)cc1	TRPC6 inh -7.9 | TRPC4 spec 2 75% | TRPC4 spec inactive | HEK293 MPD ctr 2-1 inactive | HEK293 MPD ctr-1 inactive | TRPC6 inh conf inactive | TRPC6 act conf inactive
COc1cc2c(cc1OC)-c1c(OC)c(OC)cc3c1C(C2)N(C)CC3 (stereo not drawn)	TRPC6 inh -5.4 | HEK293 MPD ctr-2 -234% | HEK293 MPD ctr 2-2 inactive | TRPC4/MOR mod -44% | TRPC4 ctr inh 2 51% | TRPC6 inh conf 53% | TRPC6 act conf inactive
CC1C(c2cccs2)=[N+]([O-])C(C)(C(=O)c2ccc(Cl)cc2)N1O (stereo not drawn)	none
CCOC(=O)C(NC(=O)CC)(Nc1ccc(C(O)(C(=O)OCC)C(F)(F)F)cc1C)C(F)(F)F (stereo not drawn)	none
OC(Cc1ccccc1)(c1ccccc1)C1CN2CCC1CC2 (stereo not drawn)	TRPC6 inh -5.4 | HEK293 MPD ctr-2 152% | HEK293 MPD ctr 2-2 inactive | TRPC4/MOR mod 33% | TRPC4 ctr inh 2 inactive | TRPC6 inh conf 52%
CN1CCC(N(C)c2nc(-c3ccccc3)nc3ccccc23)CC1	TRPC6 inh -7.6, TRPC4 PAM 15 | HEK293 MPD ctr-2 -306% | HEK293 MPD ctr 2-2 88% | TRPC4/MOR mod -54% | TRPC4 ctr inh 2 66% | TRPC6 inh conf 74% | TRPC6 act conf inactive
COc1cc2c(cc1OC)-c1c3c(cc4c1[C@@H](C2)N(C)CC4)OCO3	TRPC6 inh -8 | HEK293 MPD ctr-2 -194% | HEK293 MPD ctr 2-2 76% | TRPC4/MOR mod -35% | TRPC4 ctr inh 2 52% | TRPC6 inh conf 56% | TRPC6 act conf inactive
COc1ccc(C(=O)OC2C[C@H]3CC[C@@H](C2)N3O)cc1OC (stereo partly drawn)	none
COc1ccc(-c2nn(CCC#N)cc2C(=O)Nc2ccccc2Br)cc1[N+](=O)[O-]	none
CCC(C)N1CCN(C(=O)Cc2ccccc2)CC1 (stereo not drawn)	TRPC6 inh -7.1 | TRPC4 spec 2 inactive | TRPC4 spec inactive | HEK293 MPD ctr 2-1 inactive | HEK293 MPD ctr-1 inactive | TRPC6 inh conf inactive | TRPC6 act conf inactive
CN(C)CCNC(=O)c1cccn(Cc2cc(C(F)(F)F)cc(C(F)(F)F)c2)c1=O	none
CCCCOc1ccc(CCN)cc1Cl	TRPC6 inh -6.4, TRPC4 PAM 14 | HEK293 MPD ctr-2 82% | HEK293 MPD ctr 2-2 inactive | TRPC4/MOR mod inactive | TRPC4 ctr inh 2 52% | TRPC6 inh conf 60%
O=Cc1c(C(=O)O)n(Cc2ccc(F)cc2Cl)c2ccccc12	none
COc1cc(CN2CCCC(C(=O)c3sccc3C)C2)cc(OC)c1O (stereo not drawn)	none
Fc1cccc(CN2CCN(c3ccc(Cl)cc3)CC2)c1	TRPC6 inh -7.1 | TRPC4 spec 2 inactive | TRPC4 spec inactive | HEK293 MPD ctr 2-1 inactive | HEK293 MPD ctr-1 inactive | TRPC6 inh conf inactive | TRPC6 act conf inactive
CC(=O)OCC[N+](C)(C)C	TRPC4 act 125, TRPC6 inh -7.9, TRPC6 act 15! | TRPC4 spec 2 inactive | TRPC4 spec 37% | HEK293 MPD ctr 2-1 inactive | HEK293 MPD ctr-1 4.2% | HEK293 MPD ctr-2 133%! | HEK293 MPD ctr 2-2 66%! | TRPC4/MOR mod 44% | TRPC4 ctr inh 2 inactive | TRPC6 inh conf 70% | TRPC6 act conf 124%
CCCCc1nc(N2CCNCC2)c(C#N)c2c1CSC(C)(C)C2	TRPC6 inh -7.8 | TRPC4 spec 2 44% | TRPC4 spec inactive | HEK293 MPD ctr 2-1 inactive | HEK293 MPD ctr-1 0.9% | TRPC6 inh conf inactive | TRPC6 act conf inactive
O=C(Cc1ccc(Br)cc1)N1CCN(Cc2ccccc2)CC1	none
COc1ccc(CC(C)NCCC(c2ccccc2)c2ccccc2)cc1 (stereo not drawn)	none
CCN(CC)c1ccc(/C=C/[N+](=O)[O-])cc1	TRPC4 act 105, TRPC6 act 56 | HEK293 MPD ctr-2 active | HEK293 MPD ctr 2-2 active | TRPC4/MOR mod 386% | TRPC4 ctr inh 2 32% | TRPC6 act conf 434%
